What is called Ki is a dissociation constant, usually derived from enzyme kinetics or from competition with a known ligand. Low values mean higher affinity, high ones lower affinity.

From ChEMBL document CHEMBL1139414, “Conformationally constrained analogues of diacylglycerol. 29. Cells sort diacylglycerol-lactone chemical zip codes to produce diverse and selective biological activities” (J Med Chem, 2008) come the findings set out here.

Experiment [1] addresses Transcription factor Jun (Mus musculus) (UniProt P05627). As to the kind of experiment: Activation of AP1 expressed in BALB/c mouse JB6 cells coexpressing luciferase reportet gene at 100 ng/mL after 18 hrs relative to 12-O-tetradecanoylphorbol-13-O-acetate. In kind it is cell-based. The method in brief:
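JB6 P+ cells seeded at 10⁴, transfected with 4x AP-1 luciferase reporter (0.2 μg DNA) using a 3:1 lipid reagent ratio; on day 3 treated with DMSO, TPA (10 ng/mL) or DAG-lactone (100 ng/mL); luciferase read 18 h later. Values normalized to TPA-induced activity; average of 6 independent assays.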

A further experiment concerns NK92. As to the kind of experiment: Induction of IFN-gamma production in human NK92 cells at 1 ug/mL after 6 hrs by ELISA. Format: functional, cell-based. In outline: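 NK92 cells (10⁶ cells/mL) in RPMI with 10% FCS, glutamine and Pen/Strep at 37 °C for 6 h with derivative (1 μg/mL) alone or with IL12 (100 u/10⁶ cells), in duplicate wells. IFN-γ in supernatants by ELISA.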
(In general: An ELISA detects its analyte on a solid surface through an enzyme-linked reagent.)

Experiment [2] has as its system LNCaP. As to the kind of experiment: Induction of apoptosis in human LnCAP cells pretreated at 10 uM for 16 hrs followed by 20 Gy radiation assessed after 24 hrs post radiation by fluorescence microscopy. In kind it is functional, cell-based. The method in brief: (§1)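 LNCaP cells in RPMI-1640 with 0.2% human albumin replacing FCS from 24 h before the experiment; pretreated 16 h with compound (10 or 20 μM), then 20 Gy irradiation. Fixed 24 h post radiation, stained with bis-benzimide and scored by fluorescence microscopy; cells with ≥3 apoptotic bodies counted apoptotic. Average of two experiments ± SD.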

Experiment [3] has as its system LNCaP. As to the kind of experiment: Induction of apoptosis in human LnCAP cells pretreated at 20 uM for 16 hrs followed by 20 Gy radiation assessed after 24 hrs post radiation by fluorescence microscopy. In kind it is functional, cell-based. In outline:
as §1

Experiment [4] is described as follows: Selectivity ratio of Ki for mouse PKCalpha to Ki for RasGRP3.
Experiment [5] relates to LNCaP. The experiment can be described thus: Antitumor activity against human LnCAP cells transplanted in Swiss nude mouse assessed as reduction in ataxia telengiectasia mutated gene level at 12 mg/kg, ip administered as 2 injections at 24 hrs intervals assessed after 8 weeks by radioimmunoassay. In kind it is functional, organism-based. On the set-up: dose 12 mg/kg. The following applies: in the assay text read “48 hrs after first injection” for “after 8 weeks”. In outline: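 Orthotopic LNCaP prostate tumors (~100 mm³) in Swiss nude mice; 12 mg/kg i.p., two injections 24 h apart, prostate resected 48 h after first injection. ATM measured in tumor extracts relative to vehicle control.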

The test system of experiment [6] is LNCaP. The experiment can be described thus: Antitumor activity against human LnCAP cells transplanted in Swiss nude mouse assessed as inhibition of tumor growth at 12 mg/kg, ip administered daily 16 hrs prior to 10 Gy radiation during first week followed by 2 injections at 48 hrs intervals during second week assessed after 8 weeks by radioimmunoassay. Format: functional, organism-based. Also noted: dose 12 mg/kg. The method in brief: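 Male Swiss nude mice (8–10 weeks) implanted orthotopically in prostate with 3.0×10⁶ LNCaP cells; used when serum PSA was 5.0–15.0 ng/mL. Drug 12 mg/kg i.p. in DMSO, 16 h before each 1 Gy local pelvic fraction (daily, Mon–Fri, total 10 Gy) in week 1, then two injections 48 h apart in week 2. Serum PSA by radioimmunoassay through week 8; mean per group.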

The target of experiment [7] is Protein kinase C alpha type (Mus musculus, UniProt P20444). The experiment can be described thus: Displacement of [3H]PDBu form mouse PKCalpha by scintillation counting. In outline:
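Partially purified mouse PKCα; competition with [³H]PDBU. ID50 obtained by fitting a sigmoidal competition curve and converted to Ki = ID50/(1+L/Kd). Pure compounds tested at 6–7 concentrations; crude library compounds at a single 1 μM concentration. Triplicates per concentration, at least three experiments; mean ± SEM.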
Background: In a radioligand displacement assay an active substance lowers the binding of a labelled ligand.

Experiment [8] has as its target T1, Ras guanyl-releasing protein 3 (Homo sapiens, UniProt Q8IV61).
T1 sequence (Q8IV61 whole entry): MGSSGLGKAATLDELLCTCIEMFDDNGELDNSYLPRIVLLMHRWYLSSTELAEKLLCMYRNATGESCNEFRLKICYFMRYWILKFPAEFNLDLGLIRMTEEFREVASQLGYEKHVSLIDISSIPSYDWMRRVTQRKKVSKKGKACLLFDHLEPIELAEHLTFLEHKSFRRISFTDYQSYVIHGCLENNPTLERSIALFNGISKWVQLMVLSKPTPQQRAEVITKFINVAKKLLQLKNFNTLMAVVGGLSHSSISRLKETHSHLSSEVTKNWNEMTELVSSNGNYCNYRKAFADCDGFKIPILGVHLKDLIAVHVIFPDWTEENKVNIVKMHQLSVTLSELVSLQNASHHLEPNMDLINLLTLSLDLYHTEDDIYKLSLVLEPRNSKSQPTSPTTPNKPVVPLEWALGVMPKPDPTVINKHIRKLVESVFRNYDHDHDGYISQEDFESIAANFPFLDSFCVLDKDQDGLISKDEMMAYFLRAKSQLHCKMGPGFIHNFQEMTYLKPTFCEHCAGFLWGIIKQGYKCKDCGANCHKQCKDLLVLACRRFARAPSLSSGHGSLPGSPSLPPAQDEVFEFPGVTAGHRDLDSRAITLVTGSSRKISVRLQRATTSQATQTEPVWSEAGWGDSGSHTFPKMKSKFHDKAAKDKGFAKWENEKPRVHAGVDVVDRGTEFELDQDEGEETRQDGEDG
The experiment can be described thus: Binding affinity to RasGRP3.

Another experiment has as its system MCF-10A. As to the kind of experiment: Induction of human MCF10A cell motility at 10 uM after 20 hrs by photomicroscopy relative to diacylglycerol-lactone. Format: functional, cell-based. The method in brief: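 MCF-10A cells seeded in a small circular area through a 10-hole manifold; at manifold removal, compound added to a final 10 μM (vehicle 1% v/v DMSO), 37 °C, 5% CO₂. Radial spread imaged over 20 h; radius in microns expressed as a ratio to the radius from the DAG-lactone positive control. Triplicate measurements.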

The subject of experiment [9] is CHO. As to the kind of experiment: Translocation of GFP-tagged PKCbeta from cytosol to membrane compartment of CHO cells. Format: functional, cell-based. The method in brief:
(§2)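 GFP-tagged PKC isoforms overexpressed in CHO cells; live-cell localization followed by confocal microscopy before and after ligand (300 nM). Representative of 2 (PKCβ, ε) or 3 (PKCα, δ) independent experiments.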

Experiment [10] deals with CHO. The experiment can be described thus: Translocation of GFP-tagged mouse PKCdelta from cytosol to membrane compartment of CHO cells by confocal microscopy. Format: functional, cell-based. The following applies: Cricetulus griseus. In outline: as §2
The subject of experiment [11] is CHO. The experiment can be described thus: Translocation of GFP-tagged PKCalpha from cytosol to membrane compartment of CHO cells by confocal microscopy.
Experiment [12] deals with CHO. The experiment can be described thus: Translocation of GFP-tagged PKCepsilon from cytosol to membrane compartment of CHO cells by confocal microscopy.

SMILES strings stand for the structures. Calls of active or inactive are those of the source. The calls are words filed in the database; no cut-off is given here.

Sequence of Transcription factor Jun (Mus musculus) (P05627 whole entry): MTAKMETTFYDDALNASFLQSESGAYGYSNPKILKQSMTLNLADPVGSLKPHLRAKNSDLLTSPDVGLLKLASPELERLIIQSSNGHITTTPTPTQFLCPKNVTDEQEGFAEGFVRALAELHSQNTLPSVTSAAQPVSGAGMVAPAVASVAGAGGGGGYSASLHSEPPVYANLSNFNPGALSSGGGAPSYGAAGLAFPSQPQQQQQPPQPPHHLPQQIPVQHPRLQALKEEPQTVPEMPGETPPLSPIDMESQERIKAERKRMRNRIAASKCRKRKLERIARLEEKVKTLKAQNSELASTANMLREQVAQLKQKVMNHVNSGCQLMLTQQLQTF

As for `CCCCC(CC)C(=O)OCC1(CO)C/C(=C\c2ccc(Cl)c(F)c2)C(=O)O1` (racemic; form 2), the result (in experiment [1]; with NK92) was Active.

With `CCCCC(CC)C(=O)OCC1(CO)C/C(=C\c2ccc(Cl)cc2)C(=O)O1` (racemic; form 2), the result (in experiment [1]; in the experiment on NK92) was Active.

`CCCC(CCC)C(=O)OCC1(CO)C/C(=C\c2ccc(F)cc2)C(=O)O1` (racemic; form 1): the outcome (in experiment [1]; with LNCaP [2]; with LNCaP [3]) was Active.

With `O=C1OC(CO)(COC(=O)c2ccc([N+](=O)[O-])cc2)C/C1=C\c1ccc([N+](=O)[O-])cc1` (racemic; form 2), the Ratio Ki in [4] stood at 57.

Consider `CCCC(CCC)C(=O)OCC1(CO)C/C(=C\c2ccc(C(F)(F)F)cc2)C(=O)O1` (racemic; form 1), for which the outcome (in [1]; with LNCaP [2]; with LNCaP [3]; in the experiment with LNCaP [5]; with LNCaP [6]; in the experiment on NK92) was Active.

Consider `CN(C)c1cccc(C(=O)OCC2(CO)C/C(=C\c3cccc([N+](=O)[O-])c3)C(=O)O2)c1` (racemic), for which the values for the inhibitory constant (Ki) in [7] and in [8] were 63 nM and 5.3 nM, respectively.

For `CCCCC(CC)C(=O)OCC1(CO)C/C(=C\c2ccc(F)c(Br)c2)C(=O)O1` (racemic; form 2), the outcome in the experiment with MCF-10A, in the experiment with CHO [9], in the experiment on CHO [10], with CHO [11] and with CHO [12] was Active.

With `CN(C)c1ccc(C(=O)OCC2(CO)C/C(=C\c3cccc([N+](=O)[O-])c3)C(=O)O2)cc1` (racemic), the inhibition constant Ki in experiment [7] is 72.4 nM; in [8], 8 nM.

For the compound `CN(C)c1ccccc1C(=O)OCC1(CO)C/C(=C\c2ccccc2[N+](=O)[O-])C(=O)O1` (racemic), the inhibitory constant (Ki) in experiment [7] came out at 134 nM; in experiment [8] it was 9.4 nM.

For `CCC(C(=O)OCC1(CO)C/C(=C\c2ccc(-c3ccc(C(F)(F)F)cc3)cc2)C(=O)O1)c1ccccc1` (racemic; form 2), the result in the experiment on MCF-10A was Active.

The compound `CCCCC(CC)C(=O)OCC1(CO)C/C(=C/c2ccc(Cl)c(F)c2)C(=O)O1` (racemic) registered a Ki in [7] of 10.1 nM. The outcome (in experiment [1]; in the experiment with NK92) was Active.
